Reference: ChEMBL document CHEMBL3352181, “Novel phenyl and pyridyl substituted derivatives of isoindolines: Synthesis, antitumor activity and DNA binding features” (Eur J Med Chem, 2014)
The source made the active and inactive calls. No cut-off for these calls is given here.

Legend:
[1] = test system: MCF7; assay: Antiproliferative activity against human MCF7 cells assessed as inhibition of cell proliferation after 72 hrs by MTT assay; assay type: functional, cell-based
In short: (§1)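 Cells grown as monolayers in DMEM with 10% FBS, 2 mM L-glutamine, penicillin/streptomycin, 37 °C, 5% CO2. Seeded at 5000/well on day 0. Compounds added after 24 h as five serial dilutions (0,01 to 100 µM), DMSO ≤0.1%, then 72 h. MTT read-out converted to percentage growth. IC50 by linear regression; quadruplicates in three experiments.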

[2] = (§2) Antiproliferative activity against human SW620 cells assessed as inhibition of cell proliferation after 72 hrs by MTT assay; assay type: functional, cell-based, SW-620; details: Homo sapiens, SW-620, 72 h; in short: as §1
[3] = test system: HepG2; assay: Antiproliferative activity against human HepG2 cells assessed as inhibition of cell proliferation after 72 hrs by MTT assay; assay type: functional, cell-based; details: for IC50: HepG2, 72 h; in short: as §1
[4] = test system: BJ; assay: Antiproliferative activity against human BJ cells assessed as inhibition of cell proliferation after 72 hrs by MTT assay; assay type: cell-based; details: 72 h; for IC50: Homo sapiens, BJ; for inhibition (INH): human, bj; in short: as §1
[5] = test system: HeLa; assay: Antiproliferative activity against human HeLa cells assessed as inhibition of cell proliferation after 72 hrs by MTT assay; assay type: functional, cell-based; details: for IC50: Homo sapiens, HeLa, 72 h; in short: as §1
[6] = test system: SW-620; assay: as §2; assay type: functional, cell-based; in short: as §1
[7] = test system: Calf thymus DNA; assay: Binding affinity to calf thymus DNA assessed as change in melting temperature at drug/ base pair ratio of 0.25 by spectrophotometry; assay type: nucleic-acid assay; details: Bos taurus
In short: (§3)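 CT-DNA absorbance followed at 260 nm from 20 to 100 °C, rising 1 °C per min, in BPE buffer, with or without compound at drug/base-pair ratio 0.25 or 0.5. Tm taken as midpoint of the hyperchromic transition from first-derivative plots. ΔTm is Tm with compound minus Tm of DNA alone.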

[8] = test system: Calf thymus DNA; assay: Binding affinity to calf thymus DNA assessed as change in melting temperature at drug/ base pair ratio of 0.5 by spectrophotometry; assay type: nucleic-acid assay; details: Bos taurus; in short: as §3
[9] = test system: Calf thymus DNA; assay: Binding affinity to calf thymus DNA at 50 uM circular dichroism spectroscopy; assay type: nucleic-acid assay; details: Bos taurus
In short: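 CD spectra recorded from 480 to 230 nm, 10 mm path, 20 °C, in BPE buffer. CT-DNA (50 µM) incubated with compound rising from 1 to 60 µM or to 80 µM. Compound without DNA served as the control for intrinsic CD.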

[10] = biological target: T1, DNA topoisomerase 1 (Homo sapiens) (UniProt P11387); assay: Inhibition of human topoisomerase 1 assessed as topoisomerase poison activity by measuring generation of open circular DNA using supercoiled pUC19 DNA at 5 to 50 uM by agarose gel electrophoresis
T1 sequence (whole entry): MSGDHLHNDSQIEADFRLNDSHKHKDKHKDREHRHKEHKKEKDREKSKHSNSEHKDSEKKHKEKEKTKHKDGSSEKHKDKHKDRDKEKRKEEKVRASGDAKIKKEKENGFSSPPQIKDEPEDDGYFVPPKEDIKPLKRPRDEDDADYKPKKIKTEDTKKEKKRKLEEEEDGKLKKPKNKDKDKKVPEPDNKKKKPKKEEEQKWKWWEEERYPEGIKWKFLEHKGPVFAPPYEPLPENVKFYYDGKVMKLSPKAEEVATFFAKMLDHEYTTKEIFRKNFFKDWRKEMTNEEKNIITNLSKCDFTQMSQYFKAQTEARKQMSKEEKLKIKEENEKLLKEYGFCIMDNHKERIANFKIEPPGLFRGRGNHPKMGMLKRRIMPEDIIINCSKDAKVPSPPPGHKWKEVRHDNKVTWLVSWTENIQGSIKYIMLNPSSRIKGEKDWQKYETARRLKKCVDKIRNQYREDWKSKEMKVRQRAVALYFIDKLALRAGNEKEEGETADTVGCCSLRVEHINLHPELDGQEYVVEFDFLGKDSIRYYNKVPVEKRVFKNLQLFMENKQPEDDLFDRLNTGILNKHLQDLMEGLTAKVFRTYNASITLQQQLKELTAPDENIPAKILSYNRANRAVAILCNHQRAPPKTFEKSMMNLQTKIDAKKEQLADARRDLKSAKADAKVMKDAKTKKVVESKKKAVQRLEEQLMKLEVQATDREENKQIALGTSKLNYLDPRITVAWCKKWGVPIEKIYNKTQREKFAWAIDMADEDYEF
In short: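 Supercoiled pUC19 plasmid was incubated with human topoisomerase I and graded compound concentrations. Reactions were stopped with SDS and proteinase K. DNA forms were resolved on 1% agarose in TBE (2 h, 120 V), post-stained with ethidium bromide and photographed under UV. Poisoning was read as appearance of nicked DNA, with camptothecin as the positive control.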

[11] = test system: Nucleic Acid; assay: Induction of DNA intercalation in supercoiled pUC19 DNA in presence of human topoisomerase 1 assessed as effect on topoisomerase 1-mediated DNA relaxation at 5 to 50 uM by agarose gel electrophoresis; assay type: nucleic-acid assay; details: Escherichia coli
In short: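 Supercoiled pUC19 incubated with human topoisomerase I and graded compound concentrations. Stopped with SDS/proteinase K. DNA forms resolved on 1% agarose in TBE, 2 h at 120 V, stained post-run with ethidium bromide and viewed under UV. Camptothecin was the topo I poison control.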

[12] = Binding affinity to pBluescript 265 bp DNA fragment (unknown origin) at 1 to 25 uM incubated for 15 mins by DNase-1 foot printing assay
In short: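 265 bp EcoRI/PvuII fragment of pBluescript, 3'-end labelled with α[32P]-dATP, incubated with compound (up to 50 µM) for 15 min at 37 °C, then mildly digested with DNase I. Run on 8% denaturing polyacrylamide/8 M urea gels and imaged by phosphor screen. Base positions assigned against a DMS/piperidine G-track.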

`Nc1ccc(/N=C2\c3ccccc3CN2c2ccc(N)cc2)cc1` [listing 1 of 2 here] showed an IC50 ([1]; mcf7) of 0.05 µM, an IC50 [2] of over 100 µM and an IC50 [3] of over 100 µM. For the same compound, the IC50 [4] was over 100 µM, the “inhibition (INH)” value [4] was “Dose-dependent effect” and the IC50 [5] was over 100 µM.
With `CN(C)c1ccc(/N=C2\c3ccccc3CN2c2ccc(N(C)C)cc2)cc1` the inhibition [1] was “Dose-dependent effect”, the IC50 ([1]; Homo sapiens, MCF7, 72 h) was 8.99 µM and the IC50 [2] was over 100 µM. The inhibition [6] was “Dose-dependent effect”, the inhibition [3] was “Dose-dependent effect” and the IC50 [3] was 82.3 µM. For the same compound, the IC50 [4] was over 100 µM, the “inhibition (INH)” value [4] was “Dose-dependent effect” and the inhibition [5] was “Dose-dependent effect”. For the same compound, the IC50 [5] was 92.5 µM.
With `Cl.N=C(N)c1ccc(/N=C2\c3ccccc3CN2c2ccc(C(=N)N)nc2)cn1` the ΔTm [7] was 8.8 °C, the ΔTm [8] was 14.6 °C and the Activity [9] was “Active”. For the same compound, the inhibition [10] was “inactive”, the Activity [11] was “Active” and the inhibition [1] was “Dose-dependent effect”. For the same compound, the IC50 ([1]; Homo sapiens, MCF7, 72 h) was 42.1 µM, the IC50 [2] was over 100 µM and the inhibition [6] was “Dose-dependent effect”. The inhibition [3] was “Dose-dependent effect”, the IC50 [3] was 33.9 µM and the IC50 [4] was over 100 µM. The “inhibition (INH)” value [4] was “Dose-dependent effect”, the inhibition [5] was “Dose-dependent effect” and the IC50 [5] was 68.8 µM.
For `Nc1ccc(/N=C2\c3ccccc3CN2c2ccc(N)cc2)cc1` [listing 2 of 2 here], the ΔTm [8] was 0 °C, the inhibition [10] was “inactive” and the Activity [11] was “inactive”. The inhibition [1] was “Dose-dependent effect”, the inhibition [6] was “Dose-dependent effect” and the inhibition [3] was “Dose-dependent effect”. The inhibition [5] was “Dose-dependent effect”.
For `Cl.c1ccc2c(c1)CN(c1ccc(C3=NCCN3)cc1)/C2=N/c1ccc(C2=NCCN2)cc1`, the ΔTm [7] was 16 °C, the ΔTm [8] was 19.6 °C and the Activity [9] was “Active”. For the same compound, the inhibition [10] was “inactive”, the Activity [12] was “inactive” and the Activity [11] was “Active”. The inhibition [1] was “Dose-dependent effect”, the IC50 ([1]; Homo sapiens, MCF7, 72 h) was 20 µM and the IC50 [2] was over 100 µM. For the same compound, the inhibition [6] was “Dose-dependent effect”, the inhibition [3] was “Dose-dependent effect” and the IC50 [3] was 83.2 µM. For the same compound, the IC50 [4] was 8.77 µM, the “inhibition (INH)” value [4] was “Dose-dependent effect” and the inhibition [5] was “Dose-dependent effect”. The IC50 [5] was 78 µM.
In the case of `Nc1ccc(/N=C2\c3ccccc3CN2c2ccc(N)nc2)cn1`, the inhibition [1] is reported as “Dose-dependent effect”, the IC50 ([1]; Homo sapiens, MCF7, 72 h) is reported as 80.7 µM and the IC50 [2] is reported as over 100 µM. The inhibition [6] was “Dose-dependent effect”, the inhibition [3] was “Dose-dependent effect” and the IC50 [3] was 88.9 µM. The IC50 [4] was over 100 µM, the “inhibition (INH)” value [4] was “Dose-dependent effect” and the inhibition [5] was “Dose-dependent effect”. The IC50 [5] was over 100 µM.
With `CC(C)NC(=N)c1ccc(N2Cc3ccccc3C2=O)nc1.Cl` the inhibition [1] was “Dose-dependent effect”, the IC50 ([1]; Homo sapiens, MCF7, 72 h) was 6.43 µM and the IC50 [2] was 79.9 µM. For the same compound, the inhibition [6] was “Dose-dependent effect”, the inhibition [3] was “Dose-dependent effect” and the IC50 [3] was 51.5 µM. The IC50 [4] was 18.1 µM, the “inhibition (INH)” value [4] was “Dose-dependent effect” and the inhibition [5] was “Dose-dependent effect”. The IC50 [5] was over 100 µM.
